Here are results for three molecules from paper PMC2635062 (Cancer research, 2009).

One assay relates to SiHa cells. The assay can be described thus: Caspase Glo 3/7 assay, SiHa. The format is cell-based, human. The settings on record: 10 or 30 μM with 50 nM compound 3, 72 hours.
For assay [1], the system named is MRC5, WI-38 and IMR-90 normal lung fibroblast cell lines. The assay can be described thus: Caspase Glo 3/7 assay, normal lung fibroblasts. The following applies: control, 1 microM for 72 hours. It counts as cell-based, human.
The subject of the next assay is HCT-116. The assay can be described thus: CellTiter-Glo cytotoxicity assay, HCT-116. It counts as cell-based. The following applies: Homo sapiens. In a few lines: (§1)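 About 5,000 cells/well were dosed either continuously or for a 1 h pulse. After the pulse, cells were washed with pre-warmed medium and kept drug-free. Viability was read by CellTiter-Glo luminescence 72 h after dosing began. IC50 was the half-maximal growth-inhibiting concentration.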
(ATP-based viability assays read luminescence as a measure of living cells.)

The test system of assay [2] is various cancer cell lines. The settings on record: read-out: IC50 against various cancer cell lines; in vitro; cited from earlier work.
A further assay has as its system SiHa. The assay can be described thus: CellTiter-Glo cytotoxicity assay, SiHa. It counts as cell-based. The settings on record: Homo sapiens. A digest of the protocol:
as §1

The test system of a further assay is SKNSH. Description: CellTiter-Glo cytotoxicity assay, SKNSH. The following applies: Homo sapiens, SK-N-SH. It counts as cell-based. A digest of the protocol:
as §1

The subject of the next assay is cancer cell lines. Description: CellTiter-Glo cytotoxicity assay, cancer cell lines in general. It counts as cell-based, human. In a few lines:
as §1

Like-named read-outs stand apart in the source and are kept apart here.

Consider `Cc1ccc(C(=O)Cn2c3c(sc2=N)CCCC3)cc1` [pifithrin-alpha], for which, in the assay with SiHa cells, the “Effect on compound 3-induced apoptosis (caspase 3/7)” value is on record as “blocked compound 3-induced apoptosis”.

Turning to `CN[C@@H]1C[C@H]2O[C@@](C)([C@@H]1OC)n1c3ccccc3c3c4c(c5c6ccccc6n2c5c31)C(=O)NC4` [staurosporine], the “Caspase 3/7 activation” value in assay [1] is “dramatic induction of caspases”.

As to `CCC(=C/[C@H](C)C/C=C/C(C)=C/[C@@H](C)C(=O)[C@@H](C)[C@H](O)[C@@H](C)C/C(C)=C/C(=O)O)/C=C/[C@@H]1OC(=O)C=C[C@@H]1C` [Leptomycin B], the 50% inhibitory concentration (IC50) (commonly the concentration that gives 50% inhibition) in the assay on HCT-116 (HCT-116, 72 h, read-out: HCT-116 (IC50 nM) 72h) was 0.3 nM; in the assay with HCT-116 (HCT-116, read-out: HCT-116 (IC50 nM) 1h), 4.3 nM; in assay [2], 0.1 to 10 nM; in the assay with SiHa (72 h, read-out: SiHa (IC50 nM) 72h), 0.4 nM; with SiHa (read-out: SiHa (IC50 nM) 1h), 2.1 nM; with SKNSH (72 h, read-out: SKNSH (IC50 nM) 72h), 0.4 nM. For the same molecule, the 50% inhibitory concentration (IC50) with SKNSH (read-out: SKNSH (IC50 nM) 1h) is 4.1 nM; in the assay with cancer cell lines (Homo sapiens, read-out: IC50, one hour exposure) it was less than 5 nM. Moreover, the “IC50, 72 hour exposure” value with cancer cell lines (most cancer cell lines, 72 hour exposure) was “sub-nanomolar”.
